Results reported in ChEMBL document CHEMBL1144069, “Cytotoxic activities of hypocretenolides from Leontodon hispidus” (J Nat Prod, 1999).
Calls of active or inactive are those of the source. The calls are words filed in the database; no cut-off is given here.

Tests used:
[1] = Cytotoxicity against human GTB cells after 5 hrs by MTT assay; type: functional, cell-based
Outline: (§1)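 Leukemic cells at 0.5 × 10^6 cells/mL in RPMI were exposed to 0.01–2.00 µM compound (0.1% final DMSO) at 37 °C and 5% CO2. Viability was measured as MTT formazan, dissolved in DMSO and read at 550 and 630 nm. Three wells per point, on three separate days (n = 9). IC50 was taken graphically from per-experiment dose curves.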

HL-60 = assay: Cytotoxicity against human HL-60 cells after 5 hrs by MTT assay; type: functional, cell-based; details: HL-60, 5 h; outline: as §1
A-431 [2] = assay: Cytotoxicity against human A431 cells after 24 hrs by [3H]thymidine incorporation assay; type: functional, cell-based
Outline: (§2)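 Adherent tumor cells (100 µL at 1 × 10^6 cells/mL) were overlaid with 100 µL of medium containing compound in the 0.25–4.00 µM range (0.1% final DMSO). The medium control had no compound. Cells were incubated for 24, 48 or 72 h at 37 °C and 5% CO2, then pulsed 24 h with 3H-thymidine. They were harvested onto glass filters and counted by liquid scintillation. Three wells per point, on three separate days (n = 9). IC50 was taken graphically.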

A-431 [3] = assay: Cytotoxicity against human A431 cells after 48 hrs by [3H]thymidine incorporation assay; type: functional, cell-based; outline: as §2
A-431 [4] = assay: Cytotoxicity against human A431 cells after 72 hrs by [3H]thymidine incorporation assay; type: functional, cell-based; outline: as §2
HEp-2 [5] = assay: Cytotoxicity against human HEP2 cells after 24 hrs by [3H]thymidine incorporation assay; type: functional, cell-based; outline: as §2
HEp-2 [6] = assay: Cytotoxicity against human HEP2 cells after 48 hrs by [3H]thymidine incorporation assay; type: functional, cell-based; outline: as §2
HEp-2 [7] = assay: Cytotoxicity against human HEP2 cells after 72 hrs by [3H]thymidine incorporation assay; type: functional, cell-based; outline: as §2
MCF7 [8] = assay: Cytotoxicity against human MCF7 cells after 24 hrs by [3H]thymidine incorporation assay; type: functional, cell-based; outline: as §2
MCF7 [9] = assay: Cytotoxicity against human MCF7 cells after 48 hrs by [3H]thymidine incorporation assay; type: functional, cell-based; outline: as §2
MCF7 [10] = assay: Cytotoxicity against human MCF7 cells after 72 hrs by [3H]thymidine incorporation assay; type: functional, cell-based; outline: as §2
OVCAR-3 [11] = assay: Cytotoxicity against human OVCAR-3 cells after 24 hrs by [3H]thymidine incorporation assay; type: functional, cell-based; outline: as §2
OVCAR-3 [12] = assay: Cytotoxicity against human OVCAR-3 cells after 48 hrs by [3H]thymidine incorporation assay; type: functional, cell-based; outline: as §2
OVCAR-3 [13] = assay: Cytotoxicity against human OVCAR-3 cells after 72 hrs by [3H]thymidine incorporation assay; type: functional, cell-based; outline: as §2
[14] = Cytotoxicity against human SK MEL28 cells after 24 hrs by [3H]thymidine incorporation assay; type: functional, cell-based; details: SK-MEL-28; outline: as §2
[15] = Cytotoxicity against human SK MEL28 cells after 48 hrs by [3H]thymidine incorporation assay; type: functional, cell-based; details: SK-MEL-28; outline: as §2
[16] = Cytotoxicity against human SK MEL28 cells after 72 hrs by [3H]thymidine incorporation assay; type: functional, cell-based; details: SK-MEL-28; outline: as §2
[17] = Cytotoxicity against human SK37 cells after 24 hrs by [3H]thymidine incorporation assay; type: functional, cell-based; outline: as §2
[18] = Cytotoxicity against human SK37 cells after 48 hrs by [3H]thymidine incorporation assay; type: functional, cell-based; outline: as §2
[19] = Cytotoxicity against human SK37 cells after 72 hrs by [3H]thymidine incorporation assay; type: functional, cell-based; outline: as §2
SW872 [20] = assay: Cytotoxicity against human SW872 cells after 24 hrs by [3H]thymidine incorporation assay; type: functional, cell-based; outline: as §2
SW872 [21] = assay: Cytotoxicity against human SW872 cells after 48 hrs by [3H]thymidine incorporation assay; type: functional, cell-based; outline: as §2
SW872 [22] = assay: Cytotoxicity against human SW872 cells after 72 hrs by [3H]thymidine incorporation assay; type: functional, cell-based
Outline: (§3)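 Adherent tumour cells at 1 × 10^6 cells/mL (100 µL per well) overlaid with an equal volume of medium carrying test substance across 0.25–4.00 µM. Medium-only controls. Incubated 24, 48 or 72 h at 37 °C, 5% CO2, then pulsed 24 h with 3H-thymidine and harvested onto glass filters for scintillation counting. Final DMSO 0.1%. Triplicate wells, three days (n = 9). IC50 read graphically from each experiment's dose curve.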

ZR-75-1 [23] = assay: Cytotoxicity against human ZR-75-1 cells after 24 hrs by [3H]thymidine incorporation assay; type: functional, cell-based; outline: as §3
ZR-75-1 [24] = assay: Cytotoxicity against human ZR-75-1 cells after 48 hrs by [3H]thymidine incorporation assay; type: functional, cell-based; outline: as §3
ZR-75-1 [25] = assay: Cytotoxicity against human ZR-75-1 cells after 72 hrs by [3H]thymidine incorporation assay; type: functional, cell-based; outline: as §3
CD34+ cell [26] = assay: Antiproliferative activity against CSF and human recombinant erythropoietin-induced human CD34+ cells proliferation assessed as inhibition of BFU-erythroid formation at 1 uM after 12 days by clonogenic assay; type: functional, cell-based
Outline: (§4)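 Human CD34+ cells were immunomagnetically selected from mononuclear cells, with purity checked by FACS. They were plated at 2 × 10^3 cells/dish in Iscove's 0.8% methylcellulose with 30% FCS. Stimulation used 3 U/mL rhEPO plus 10% agar-stimulated leukocyte-conditioned medium. Final concentrations were 0.25–2.00 µM. Dishes were run in duplicate and repeated once (n = 4). CFU-E and mature BFU-E were scored at 12 days; primitive BFU-E and CFU-GM (>50 cells) at 18 days. IC50 was read graphically.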

CD34+ cell [27] = assay: Antiproliferative activity against CSF and human recombinant erythropoietin-induced human CD34+ cells proliferation assessed as inhibition of CFU-erythroid formation at 1 uM after 12 days by clonogenic assay; type: functional, cell-based; outline: as §4
[28] = Antiproliferative activity against CSF and human recombinant erythropoietin-induced human CD34+ cells proliferation assessed as inhibition of BFU-erythroid formation at 0.5 uM after 12 days by clonogenic assay; type: functional, CD34+ cell; set-up: scale not given: the % may be the effect or the level left; outline: as §4
[29] = Antiproliferative activity against CSF and human recombinant erythropoietin-induced human CD34+ cells proliferation assessed as inhibition of CFU-erythroid formation at 0.5 uM after 12 days by clonogenic assay; type: functional, CD34+ cell; set-up: scale not given: the % may be the effect or the level left; outline: as §4
CD34+ cell [30] = assay: Antiproliferative activity against CSF and human recombinant erythropoietin-induced human CD34+ cells proliferation assessed as inhibition of BFU-erythroid formation after 12 days by clonogenic assay; type: functional, cell-based; outline: as §4
[31] = (§5) Antiproliferative activity against CSF and human recombinant erythropoietin-induced human CD34+ cells proliferation assessed as inhibition of CFU-erythroid formation after 12 days by clonogenic assay; type: functional, CD34+ cell; outline: as §4
CD34+ cell [32] = assay: as §5; type: functional; outline: as §4
CD34+ cell [33] = assay: Antiproliferative activity against CSF and human recombinant erythropoietin-induced human CD34+ cells proliferation assessed as inhibition of CFU-GM formation after 18 days by clonogenic assay
[34] = Antiproliferative activity against CSF and human recombinant erythropoietin-induced human CD34+ cells proliferation assessed as inhibition of CFU-GM formation at 0.5 uM after 18 days by clonogenic assay; set-up: scale not given: the % may be the effect or the level left

| SMILES | IC50 [1] | IC50 (HL-60) | IC50 (A-431 [2]) | IC50 (A-431 [3]) | IC50 (A-431 [4]) | IC50 (HEp-2 [5]) | IC50 (HEp-2 [6]) | IC50 (HEp-2 [7]) | IC50 (MCF7 [8]) | IC50 (MCF7 [9]) | IC50 (MCF7 [10]) | IC50 (OVCAR-3 [11]) | IC50 (OVCAR-3 [12]) | IC50 (OVCAR-3 [13]) | IC50 [14] | IC50 [15] | IC50 [16] | IC50 [17] | IC50 [18] | IC50 [19] | further results |
| --- | --- | --- | --- | --- | --- | --- | --- | --- | --- | --- | --- | --- | --- | --- | --- | --- | --- | --- | --- | --- | --- |
| C=C1C(=O)O[C@@H]2C[C@@H](C)[C@@H]3C=CC(=O)[C@@]3(C)[C@@H](O)[C@H]12 [HELENALIN] | 270 nM | 320 nM | 900 nM | 900 nM | 800 nM | 900 nM | 900 nM | 800 nM | 800 nM | 500 nM | 700 nM | 1400 nM | 1600 nM | 1700 nM | 1300 nM | 900 nM | 500 nM | 1300 nM | 1200 nM | 700 nM | IC50 (SW872 [20]): 1400 nM; IC50 (SW872 [21]): 1200 nM; IC50 (SW872 [22]): 1200 nM; IC50 (ZR-75-1 [23]): 700 nM; IC50 (ZR-75-1 [24]): 800 nM; IC50 (ZR-75-1 [25]): 1100 nM |
| C=C(C(=O)O[C@@H]1[C@@H](O)[C@H](O)[C@@H](OCC2=C3C(=O)C=C(C)[C@@]34C[C@@H](CC2)C(=C)C(=O)O4)O[C@H]1CO)[C@@H]1CCC(CO)=C2C(=O)C=C(C)[C@@]2(O)C1 | 70 nM | 100 nM | 700 nM | 700 nM | 500 nM | 800 nM | 700 nM | 600 nM | 500 nM | 300 nM | 400 nM | 900 nM | 1000 nM | 1000 nM | 1300 nM | 900 nM | 400 nM | 1300 nM | 900 nM | 700 nM | IC50 (SW872 [20]): 1500 nM; IC50 (SW872 [21]): 1400 nM; IC50 (SW872 [22]): 1400 nM; IC50 (ZR-75-1 [23]): 300 nM; IC50 (ZR-75-1 [24]): 300 nM; IC50 (ZR-75-1 [25]): 500 nM; Activity (CD34+ cell [26]): Active; Activity (CD34+ cell [27]): Active; Activity [28]: 60%; Activity [29]: 60%; Activity (CD34+ cell [30]): Dose-dependent effect; IC100 [31]: 2 µM; Activity (CD34+ cell [32]): Dose-dependent effect; Activity (CD34+ cell [33]): Dose-dependent effect; Activity [34]: 60% |
